The target in data set [1] is T1, Broad substrate specificity ATP-binding cassette transporter ABCG2 (Homo sapiens, UniProt Q9UNQ0).
T1 sequence (Q9UNQ0 whole entry): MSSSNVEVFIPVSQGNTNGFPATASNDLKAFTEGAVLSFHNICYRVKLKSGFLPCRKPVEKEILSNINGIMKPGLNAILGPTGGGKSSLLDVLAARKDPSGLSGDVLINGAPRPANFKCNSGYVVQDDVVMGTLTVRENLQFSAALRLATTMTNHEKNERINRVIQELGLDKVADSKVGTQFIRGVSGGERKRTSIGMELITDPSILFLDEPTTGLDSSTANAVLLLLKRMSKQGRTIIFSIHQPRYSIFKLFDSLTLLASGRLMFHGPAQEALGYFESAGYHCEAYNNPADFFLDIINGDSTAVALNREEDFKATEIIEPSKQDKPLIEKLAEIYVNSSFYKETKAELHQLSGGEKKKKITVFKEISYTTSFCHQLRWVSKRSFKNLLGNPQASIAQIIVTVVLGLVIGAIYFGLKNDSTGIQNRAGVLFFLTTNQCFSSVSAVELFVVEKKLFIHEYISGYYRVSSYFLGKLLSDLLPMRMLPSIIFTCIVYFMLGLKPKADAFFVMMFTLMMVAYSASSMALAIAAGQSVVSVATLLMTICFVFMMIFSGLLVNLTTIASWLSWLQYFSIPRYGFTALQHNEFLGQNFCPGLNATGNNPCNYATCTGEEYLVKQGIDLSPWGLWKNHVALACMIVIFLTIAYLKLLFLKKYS
Description: Inhibition of human ABCG2 expressed in MDCK2 cells assessed as reduction in Hoechst 33342 efflux pre-incubated for 30 mins before Hoechst 33342 addition and measured for 120 mins by microplate reader analysis. In kind it is cell-based. The conditions noted are these: read-out: IC50. In outline: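 Compound dilutions up to 10 µM (from 10 mM DMSO stocks) pre-incubated 30 min at 37 °C. Hoechst 33342 then added from 6 µM solution. Fluorescence (ex 355/em 460 nm) read each 60 s over 120 min.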

The target in data set [2] is T1, Broad substrate specificity ATP-binding cassette transporter ABCG2. Description: Inhibition of human ABCG2 expressed in baculovirus infected Sf9 cell membrane assessed as inhibition of vanadate sensitive quercetin-stimulated ATPase activity after 20 mins by colorimetric method. In outline:
(§1)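 Cholesterol-loaded membranes from Sf9 cells infected with baculovirus carrying human wild-type ABCG2; 10 µg protein per reaction. Buffer: 40 mM MOPS-Tris pH 7.0, 50 mM KCl, 2 mM DTT, 0.5 mM EGTA-Tris, 5 mM azide, 1 mM ouabain. Started with 3.3 mM MgATP, 20 min at 37 °C, stopped with SDS. Pi measured by molybdate/ascorbate colour at 880 nm against K2HPO4 standard.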

Data set [3] can be described thus: Ratio of GI50 for wild-type MDCK2 cells to IC50 for human ABCG2 expressed in MDCK2 cells.
Data set [4] concerns the target T1, Broad substrate specificity ATP-binding cassette transporter ABCG2. Description: Reversal of human ABCG2-mediated resistance to SN-38 in human ABCG2 expressed MDCK2 cells assessed as reduction in SN-38 GI50 after 72 hrs by MTT assay.
The next data set concerns the target ABCB1 (Homo sapiens, UniProt P08183). Nature of the data set: Inhibition of ABCB1 in human A2780/ADR cells assessed as reduction in calcein AM efflux at 10 uM pre-incubated for 30 mins before calcein AM addition and measured for 60 mins by microplate reader analysis relative to control. The class given is cell-based. The conditions noted are these: probe calcein AM. In outline: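 Compound at 10 µM pre-incubated 30 min at 37 °C. Calcein AM added from 3.125 µM solution. Fluorescence (ex 485/em 520 nm) read every 60 s for 60 min.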

Data set [5] in a line: Ratio of GI50 for MDCK2 cells expressing human ABCG2 to IC50 for human ABCG2 expressed in MDCK2 cells.
The target in data set [6] is T1, Broad substrate specificity ATP-binding cassette transporter ABCG2. Nature of the data set: Inhibition of human ABCG2 expressed in baculovirus infected Sf9 cell membrane assessed as inhibition of vanadate sensitive basal ATPase activity after 20 mins by colorimetric method. In outline: as §1
Data set [7] has the same target. Description: Inhibition of human ABCG2 expressed in baculovirus infected Sf9 cell membrane assessed as inhibition of vanadate sensitive ATPase activity at 1 uM after 20 mins by colorimetric method. Conditions: sf9, 20 min; call rule not given here.
Data set [8] is described as follows: Cytotoxicity against MDCK2 cells expressing human ABCG2 assessed as reduction in cell viability after 72 hrs by MTT assay. The class given is ADME, cell-based, Canis lupus familiaris. Conditions: dog, MDCK2 (MDCK-II) cells expressing human ABCG2. In outline:
(§2)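 MDCK II cells retrovirally transfected with human ABCG2-GFP cDNA, and wild-type MDCK II, in DMEM with 10% FBS. Seeded at 3 x 10^3 cells/well and attached 6 h at 37 °C, 5% CO2. Compounds up to 100 µM for 72 h. Controls were 10% DMSO and medium. MTT (5 mg/ml) added for 1 h, read at 570 nm minus 690 nm. Data normalised; GI50 from variable-slope sigmoidal fit.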
On the technique in general: Tetrazolium assays rely on reduction of a dye to a coloured formazan, in cell work by metabolically active cells.

For another data set, the target named is T2, ABCG2 (Homo sapiens, UniProt Q9UNQ0).
T2 sequence (Q9UNQ0 whole entry): T1 sequence (Q9UNQ0 whole entry)
Description: Ratio of IC50 for human ABCG2 expressed in baculovirus infected Sf9 cell membrane assessed as inhibition of vanadate sensitive quercetin-stimulated ATPase activity to IC50 for human ABCG2 expressed in baculovirus infected Sf9 cell membrane assessed as inhibition of vanadate sensitive basal ATPase activity. The conditions noted are these: read-out: Ratio IC50.

The nature of data set [9]: Cytotoxicity against wild-type MDCK2 cells assessed as reduction in cell viability after 72 hrs by MTT assay. In kind it is cell-based, Canis lupus familiaris. The conditions noted are these: dog, wild-type MDCK2 (MDCK-II) cells. In outline: as §2
For data set [10], the target named is T1, Broad substrate specificity ATP-binding cassette transporter ABCG2. Description: Inhibition of human ABCG2 expressed in MDCK2 cells assessed as reduction in pheophorbide A efflux pre-incubated for 30 mins before pheophorbide A addition and measured for 120 mins by flow cytometry. Conditions: read-out: IC50. (In general: A flow cytometer gives signals particle by particle.)

Data set [11] is described as follows: Solubility in pH 7.4 Krebs-HEPES buffer assessed as compound precipitation at 10 uM after 2 hrs by UV-visible spectrophotometric analysis. The class given is physicochemical. The conditions noted are these: pH 7.4, 2 h. In outline:
(§3)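 10 µM test solutions prepared from DMSO stocks as for the Hoechst 33342 assay, in Krebs-HEPES pH 7.4. Absorbance at an absorption peak maximum recorded every 120 s for 2 h at room temperature by UV/visible spectrophotometer.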

Data set [12] can be described thus: Solubility in pH 7.4 Krebs-HEPES buffer assessed as absorbance value at 10 uM after 2 hrs by UV-visible spectrophotometric analysis relative to control. In kind it is physicochemical. The conditions noted are these: pH 7.4, 2 h. In outline: as §3
Data set [13] in a line: Solubility in pH 7.4 Krebs-HEPES buffer at 10 uM after 2 hrs by UV-visible spectrophotometric analysis. The class given is physicochemical. Conditions: pH 7.4, 2 h. In outline: as §3

The structures appear in SMILES notation. Bounds are passed on as bounds.

The values that follow come from ChEMBL document CHEMBL4477211, “Synthesis and Investigation of Tetrahydro-β-carboline Derivatives as Inhibitors of the Breast Cancer Resistance Protein (ABCG2)” (J Med Chem, 2016).

Sequence of ABCB1 (P08183 whole entry): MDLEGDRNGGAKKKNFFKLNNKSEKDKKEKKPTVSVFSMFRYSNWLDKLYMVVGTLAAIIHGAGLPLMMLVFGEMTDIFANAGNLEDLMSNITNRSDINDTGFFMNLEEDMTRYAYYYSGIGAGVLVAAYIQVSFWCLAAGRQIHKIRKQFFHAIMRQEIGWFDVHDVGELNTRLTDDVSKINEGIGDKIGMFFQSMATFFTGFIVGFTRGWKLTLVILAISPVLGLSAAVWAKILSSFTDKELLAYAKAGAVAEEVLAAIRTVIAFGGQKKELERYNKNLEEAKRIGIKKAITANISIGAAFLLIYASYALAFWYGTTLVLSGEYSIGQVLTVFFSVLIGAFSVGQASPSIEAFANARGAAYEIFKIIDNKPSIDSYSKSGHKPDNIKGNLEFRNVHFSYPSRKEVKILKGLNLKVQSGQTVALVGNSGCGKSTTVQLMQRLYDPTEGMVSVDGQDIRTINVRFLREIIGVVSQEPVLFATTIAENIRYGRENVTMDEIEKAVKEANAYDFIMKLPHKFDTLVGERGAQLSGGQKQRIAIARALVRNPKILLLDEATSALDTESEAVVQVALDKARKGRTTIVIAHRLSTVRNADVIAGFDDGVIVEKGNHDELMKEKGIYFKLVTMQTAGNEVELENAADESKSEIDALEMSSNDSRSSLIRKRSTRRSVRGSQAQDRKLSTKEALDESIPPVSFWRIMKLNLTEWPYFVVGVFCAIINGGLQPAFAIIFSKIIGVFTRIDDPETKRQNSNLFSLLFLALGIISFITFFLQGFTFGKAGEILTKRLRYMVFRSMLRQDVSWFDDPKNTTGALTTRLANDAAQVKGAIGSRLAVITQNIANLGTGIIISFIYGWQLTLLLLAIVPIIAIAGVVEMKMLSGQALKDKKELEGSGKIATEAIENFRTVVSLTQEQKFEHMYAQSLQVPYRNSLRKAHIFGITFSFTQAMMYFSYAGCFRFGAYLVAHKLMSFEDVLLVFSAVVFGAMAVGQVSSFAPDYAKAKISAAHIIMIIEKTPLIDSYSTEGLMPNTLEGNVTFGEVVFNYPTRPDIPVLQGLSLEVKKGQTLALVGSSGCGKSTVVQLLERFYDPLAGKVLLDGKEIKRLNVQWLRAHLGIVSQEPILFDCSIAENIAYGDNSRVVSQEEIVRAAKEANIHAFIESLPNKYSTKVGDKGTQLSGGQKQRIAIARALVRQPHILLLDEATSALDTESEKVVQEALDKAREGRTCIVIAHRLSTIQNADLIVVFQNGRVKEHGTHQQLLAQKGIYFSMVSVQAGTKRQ

The IC50 is the concentration that gives 50% inhibition. The inhibition is the change of the read-out against control, counted positive when it falls. By GI50 is commonly meant the concentration that inhibits growth by half. For `COc1cccc(C(=O)N2CCc3c([nH]c4ccccc34)C2c2ccc(Cl)c(Cl)c2)c1` (stereo not drawn), the IC50 in data set [1] turned out to be 238 nM; in [2], 262 nM; in data set [6] it was 38 nM; in data set [10] it was 206 nM. Also, the Ratio entry in data set [3] and in [5] was “<=20” each time. The Activity entry in data set [4] is reported as “Dose-dependent effect”. On ABCB1, the inhibition at 1 h, 10 µM was below 25%. The “inhibition (INH)” value in [7] was “Active”. Moreover, the results for the 50% growth inhibitory concentration (GI50) at 72 h in data set [8] and in [9] were 5820 nM and 6550 nM, respectively. For the same compound, the selectivity ratio on ABCG2 came out at 7.

For the compound `O=C(c1ccccc1)N1CCc2c([nH]c3ccccc23)C1c1cccc([N+](=O)[O-])c1` (stereo not drawn), in data set [1], the 50% inhibitory concentration (IC50) is above 10000 nM. Further, the inhibition at 1 h, 10 µM at ABCB1 was below 25%. Besides, in data set [11], the Activity stood at 80%.

Regarding `COc1ccc2[nH]c3c(c2c1)CCN(C(=O)c1ccccc1)C3c1ccc(Cl)c(Cl)c1` (stereo not drawn), the IC50 in data set [1] turned out to be 382 nM; in [2], 299 nM; in data set [6] it was 29 nM. For the same compound, the Ratio entry in data set [3] and in data set [5] was “<=20” each time. Further, the Activity result in [4] is given as “Dose-dependent effect”. Moreover, at ABCB1, the inhibition at 1 h, 10 µM is below 25%. Further, the “inhibition (INH)” value in data set [7] is recorded as “Active”. Further, the 50% growth inhibitory concentration (GI50) at 72 h in [8] was determined as 4170 nM; in [9], 5270 nM. The selectivity ratio at ABCG2 was 10.4.

In the case of `O=C(c1ccccc1)N1CCc2c([nH]c3ccccc23)C1c1ccc(Cl)c(Cl)c1` (stereo not drawn), the half-inhibitory concentration (IC50) in [1] turned out to be 328 nM; in [2] it was 262 nM; in [6], 31 nM; in [10], 365 nM. The Ratio result in data set [3] and in data set [5] was “<=20” throughout. Also, the Activity result in data set [4] was “Dose-dependent effect”. Besides, at ABCB1, the inhibition at 1 h, 10 µM is below 25%. The “inhibition (INH)” value in data set [7] is given as “Active”. Also, the concentration for 50% growth inhibition (GI50) at 72 h is 6950 nM in data set [8] and 7290 nM in data set [9]. Also, the selectivity ratio at ABCG2 was found to be 8.4.

As for `O=C(c1ccccc1)N1CCc2c([nH]c3ccccc23)C1c1ccc(Cl)cc1` (stereo not drawn), the IC50 is 741 nM in data set [1], 560 nM in data set [2], 60 nM in data set [6] and 784 nM in data set [10]. Besides, the Ratio in [3] and in data set [5] was 20 - 30 in each case. Also, the Activity entry in [4] is listed as “Dose-dependent effect”. On ABCB1, the inhibition at 1 h, 10 µM was below 25%. Further, the “inhibition (INH)” value in data set [7] is listed as “Active”. For the same compound, the GI50 at 72 h in data set [8] is 18100 nM; in data set [9], 16400 nM. The selectivity ratio at ABCG2 is 9.3.

With `O=C(c1ccccc1)N1CCc2c([nH]c3ccccc23)C1c1ccccc1Br` (stereo not drawn), the 50% inhibitory concentration (IC50) in [1] was above 10000 nM. Besides, the Activity in data set [12] was found to be 40%. The inhibition at 1 h, 10 µM at ABCB1 is below 25%.

`O=C(c1ccccc1)N1CCc2c([nH]c3ccccc23)C1c1ccc(Br)cc1` (stereo not drawn): the IC50 in data set [1] came out at 687 nM; in data set [2] it was 863 nM; in data set [6], 112 nM. Moreover, the Ratio in data set [3] and in [5] was 20 - 30 in each case. The Activity result in [4] was “Dose-dependent effect”. At ABCB1, the inhibition at 1 h, 10 µM is below 25%. Further, in [7], the “inhibition (INH)” value is recorded as “Active”. The concentration for 50% growth inhibition (GI50) at 72 h came out at 20600 nM in [8] and 19400 nM in data set [9]. For the same compound, the selectivity ratio at ABCG2 was found to be 7.7.

As for `O=C(c1ccccc1)N1CCc2c([nH]c3ccccc23)C1c1ccccc1Cl` (stereo not drawn), in [1], the concentration for half-maximal inhibition (IC50) is above 10000 nM. For the same compound, the Activity in data set [12] was found to be 40%. The inhibition at 1 h, 10 µM at ABCB1 was below 25%.

Regarding `COc1ccc(C(=O)N2CCc3c([nH]c4ccccc34)C2c2ccc(Cl)c(Cl)c2)cc1` (stereo not drawn), the IC50 in [1] was determined as 233 nM; in data set [2], 285 nM; in data set [6], 26 nM; in [10], 237 nM. The Ratio result in data set [3] and in [5] was “<=20” throughout. In [4], the Activity result is given as “Dose-dependent effect”. Also, the inhibition at 1 h, 10 µM at ABCB1 is below 25%. Also, in data set [7], the “inhibition (INH)” value is listed as “Active”. Also, the GI50 at 72 h in data set [8] was 4670 nM; in data set [9], 4830 nM. The selectivity ratio on ABCG2 was determined as 11. The solubility entry in data set [13] was “Soluble”.

Take `O=C(c1ccccc1)N1CCc2c([nH]c3ccccc23)C1c1ccc(C(F)(F)F)cc1` (stereo not drawn): the half-inhibitory concentration (IC50) in [1] is above 10000 nM. Moreover, at ABCB1, the inhibition at 1 h, 10 µM was below 25%. In data set [11], the Activity came to 80%.
